Assay results as given in article PMC5087271 (Nature methods, 2015).
“Also recorded” adds a separate entry of the source. One block for each molecule: values may come before it. Ends that are not written are not given here.

Assays:
PAR1 = assay: cell-based assays of antagonist dissociation from PAR1
human PAR1 = target: T1, human PAR1 (Homo sapiens, UniProt P25116); type: binding; settings: PEG spacer carrying PAR1 N terminus with the SFLLRN ligand replaced
T1 sequence (P25116 36-397): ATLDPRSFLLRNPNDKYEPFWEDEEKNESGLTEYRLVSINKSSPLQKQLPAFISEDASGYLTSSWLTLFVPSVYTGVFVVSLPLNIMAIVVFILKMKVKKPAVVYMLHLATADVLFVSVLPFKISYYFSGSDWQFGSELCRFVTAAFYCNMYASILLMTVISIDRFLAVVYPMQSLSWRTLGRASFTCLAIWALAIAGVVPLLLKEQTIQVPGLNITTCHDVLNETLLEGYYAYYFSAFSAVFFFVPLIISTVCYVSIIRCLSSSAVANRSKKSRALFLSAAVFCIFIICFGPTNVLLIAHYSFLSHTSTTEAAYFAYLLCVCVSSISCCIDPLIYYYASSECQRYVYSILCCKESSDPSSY

platelets = settings: at 200 μM peptide; cited from earlier work
[1] = system: PAR1 complexed with the antagonist vorapaxar; type: binding, human; settings: vorapaxar-blocked versus free PAR1
In short: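 Human PAR1 (residues Ala36–Tyr397) expressed in Sf9 cells via baculovirus and purified with 100 nM vorapaxar during lysis and solubilisation, then 1 μM through Ni-NTA, M1 and SEC. Reconstituted at 10 μM into DOPC/CHS liposomes, diluted 300-fold, adsorbed on mica. Cys-peptide ligand coupled to PEG-tipped cantilevers. Probed at 0.25 kHz, 30–50 nm amplitude, ~150 pN, ~27 °C. Free-energy landscape fitted from DFS plots.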

[2] = target: T2, SFLLRN tethered ligand peptide (TRAP) (Homo sapiens); assay: FD-based AFM
T2 chain: SFLLRN

[3] = target: T3, SFLLRN tethered ligand peptide (TRAP) (Homo sapiens, vorapaxar-bound PAR1); assay: FD-based AFM
T3 chain: SFLLRN

SALLRN peptide = target: T4, SALLRN peptide (Homo sapiens); assay: FD-based AFM
T4 chain: SALLRN

SFLLAN peptide = target: T5, SFLLAN peptide (Homo sapiens); assay: FD-based AFM
T5 chain: SFLLAN

Kd [2]: ~0.35 µM
Kd [3]: ~40 µM
B1: PAR1 36-397 (protein)
chain: ATLDPRSFLLRNPNDKYEPFWEDEEKNESGLTEYRLVSINKSSPLQKQLPAFISEDASGYLTSSWLTLFVPSVYTGVFVVSLPLNIMAIVVFILKMKVKKPAVVYMLHLATADVLFVSVLPFKISYYFSGSDWQFGSELCRFVTAAFYCNMYASILLMTVISIDRFLAVVYPMQSLSWRTLGRASFTCLAIWALAIAGVVPLLLKEQTIQVPGLNITTCHDVLNETLLEGYYAYYFSAFSAVFFFVPLIISTVCYVSIIRCLSSSAVANRSKKSRALFLSAAVFCIFIICFGPTNVLLIAHYSFLSHTSTTEAAYFAYLLCVCVSSISCCIDPLIYYYASSECQRYVYSILCCKESSDPSSY

Kd (SALLRN peptide): ~3500 µM
B2: PAR1 36-397 (protein)
chain: ATLDPRSALLRNPNDKYEPFWEDEEKNESGLTEYRLVSINKSSPLQKQLPAFISEDASGYLTSSWLTLFVPSVYTGVFVVSLPLNIMAIVVFILKMKVKKPAVVYMLHLATADVLFVSVLPFKISYYFSGSDWQFGSELCRFVTAAFYCNMYASILLMTVISIDRFLAVVYPMQSLSWRTLGRASFTCLAIWALAIAGVVPLLLKEQTIQVPGLNITTCHDVLNETLLEGYYAYYFSAFSAVFFFVPLIISTVCYVSIIRCLSSSAVANRSKKSRALFLSAAVFCIFIICFGPTNVLLIAHYSFLSHTSTTEAAYFAYLLCVCVSSISCCIDPLIYYYASSECQRYVYSILCCKESSDPSSY

Kd (SFLLAN peptide): ~30 µM
B3: PAR1 36-397 (protein)
chain: ATLDPRSFLLANPNDKYEPFWEDEEKNESGLTEYRLVSINKSSPLQKQLPAFISEDASGYLTSSWLTLFVPSVYTGVFVVSLPLNIMAIVVFILKMKVKKPAVVYMLHLATADVLFVSVLPFKISYYFSGSDWQFGSELCRFVTAAFYCNMYASILLMTVISIDRFLAVVYPMQSLSWRTLGRASFTCLAIWALAIAGVVPLLLKEQTIQVPGLNITTCHDVLNETLLEGYYAYYFSAFSAVFFFVPLIISTVCYVSIIRCLSSSAVANRSKKSRALFLSAAVFCIFIICFGPTNVLLIAHYSFLSHTSTTEAAYFAYLLCVCVSSISCCIDPLIYYYASSECQRYVYSILCCKESSDPSSY

Second part, the molecule before the results:

Molecule: CCOC(=O)NC1CCC2C(C1)CC1C(=O)OC(C)C1C2CCc1ccc(-c2cccc(F)c2)cn1 (centres unmarked) [vorapaxar derivative]
dissociation rate compared with that of vorapaxar (PAR1): much faster dissociation rate

Molecule: FLLNSR
specific interaction of the functionalized tip with PAR1 (control) (human PAR1): did not interact specifically

Molecule: H-SALLRN [SALLRN]
response in platelet aggregation assays (platelets): no response

Molecule: H-SFLLAN [SFLLAN]
change of binding strength / affinity to PAR1 in the presence of vorapaxar [1]: remained nearly unchanged; also recorded: no change in binding affinity
